Laboratory results as given in ChEMBL document CHEMBL3351576, “Five new quassinoids and cytotoxic constituents from the roots of Eurycoma longifolia” (Bioorg Med Chem Lett, 2014).

How the values were obtained:
[1] = tested on: A549; assay: Cytotoxicity against human A549 cells assessed as cell viability at 1 uM by SRB assay; assay type: functional; conditions: read-out: Activity
Method in brief: (§1)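 Modified sulforhodamine B (SRB) protein-stain assay. Each human cancer line was exposed to 1, 10 and 100 µM of each isolated root constituent. The read-out is relative cell viability (%), reported as mean ± error.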

[2] = tested on: A549; assay: Cytotoxicity against human A549 cells assessed as cell viability at 10 uM by SRB assay; assay type: functional; conditions: read-out: Activity; method in brief: as §1
[3] = tested on: A549; assay: Cytotoxicity against human A549 cells assessed as cell viability at 100 uM by SRB assay; assay type: functional; conditions: read-out: Activity; method in brief: as §1
[4] = tested on: HeLa; assay: Cytotoxicity against human HeLa cells assessed as cell viability at 1 uM by SRB assay; assay type: functional; conditions: read-out: Activity; method in brief: as §1
[5] = tested on: HeLa; assay: Cytotoxicity against human HeLa cells assessed as cell viability at 10 uM by SRB assay; assay type: functional; conditions: read-out: Activity; method in brief: as §1
[6] = tested on: HeLa; assay: Cytotoxicity against human HeLa cells assessed as cell viability at 100 uM by SRB assay; assay type: functional; conditions: read-out: Activity; method in brief: as §1
[7] = tested on: HeLa; assay: Cytotoxicity against human HeLa cells by SRB assay; assay type: functional, cell-based

Row | SMILES | viability at 1 µM [1] [%] | viability at 10 µM [2] [%] | viability at 100 µM [3] [%] | viability at 1 µM [4] [%] | viability at 10 µM [5] [%] | viability at 100 µM [6] [%] | IC50 [7] [µM]
1 | C=C1C(=O)C(O)=C2[C@@](C)([C@@H]3OC(=O)C=C3C)C[C@H]3OC(=O)[C@H](O)[C@]1(O)[C@@]23CO | 100 | 102 | 100 | 102 | 104 | 101 | –
2 | CC1=CC(=O)[C@@H](O)[C@]2(C)[C@H]3[C@]4(O)OC[C@@]35[C@@H](C[C@@H]12)OC(=O)[C@H](O)[C@@]5(O)[C@H](C)[C@H]4O [PASAKBUMIN C] | 99.2 | 101 | 99.8 | 99.8 | 102 | 101 | –
3 | C=C1C[C@H](O)[C@@H](O)[C@]2(C)[C@H]3[C@@H](O)[C@H](O)[C@H](C)[C@@H]4C(=O)O[C@H]([C@H](O)[C@@H]12)[C@]34C | 96.8 | 101 | 101 | 99.7 | 101 | 98.7 | –
4 | CC1=CC(=O)O[C@H]1[C@@]1(C)C[C@H]2OC(=O)[C@H](O)[C@@]3(O)[C@H](C)C(=O)C(O)=C1[C@@]23CO | 101 | 104 | 104 | 102 | 104 | 106 | –
5 | CC1=CC(=O)[C@@H](O)[C@@]2(C)[C@H]1CC(=O)[C@@]1(C)[C@H]3C(=O)O[C@H]([C@@H]3C)[C@H](O)[C@@H]12 [EURYCOMALACTONE] | 101 | 71.5 | 41.5 | 105 | 77.7 | 44.5 | –
6 | CC1=CC(=O)O[C@H]1[C@@]1(C)C[C@H]2OC(=O)[C@H](O)[C@@]3(O)[C@@H](C)[C@@H](O)[C@H](O)[C@H]1[C@@]23C | 102 | 102 | 100 | 104 | 104 | 103 | –
7 | CC1=CC(=O)[C@@H](O)[C@]2(C)[C@H]3[C@@H](O)[C@H](O)[C@H](C)[C@]4(O)[C@@H](O)C(=O)O[C@H](C[C@@]12O)[C@]34C | 99.8 | 101 | 99.3 | 101 | 103 | 100 | –
8 | C=C1[C@@H](O)[C@@]2(O)OC[C@]34[C@H]2[C@@]2(C)[C@H](O)C(=O)C=C(C)[C@@H]2C[C@H]3OC(=O)[C@H](O)[C@@]14O [EURYCOMANONE] | 96.8 | 101 | 87.2 | 101 | 97.5 | 47 | –
9 | C[C@H]1[C@H]2OC(=O)[C@@H]1[C@]1(C)C(=O)C=C3[C@@](C)(O)C[C@H](O)[C@@H](O)[C@]3(C)C1[C@H]2O (some centres not stated) | 96.6 | 102 | 101 | 101 | 102 | 102 | –
10 | CC1=CC(=O)O[C@H]1[C@@]1(C)C[C@H]2OC(=O)[C@H](O)[C@@]3(O)[C@@H](C)C(=O)C(O)=C1[C@@]23CO | 102 | 104 | 103 | 102 | 103 | 106 | –
11 | CC1=C2C[C@H]3OC(=O)[C@H](O)[C@@]4(O)[C@@H](C)[C@]5(O)C(=O)OC[C@]34C5[C@@]2(C)[C@H](O)[C@@H](O)C1 (some centres not stated) | 103 | 103 | 103 | 106 | 105 | 103 | –
12 | CC1=CC(=O)[C@@H](O)[C@@]2(C)[C@H]1[C@@H](O)[C@H]1OC(=O)C3[C@@H](C)[C@H](O)[C@H](O)[C@H]2[C@]31C (some centres not stated) [LONGILACTONE] | 99.7 | 99.8 | 66.1 | 101 | 102 | 66.9 | –
13 | CC1=CC(=O)[C@@H](O)[C@]2(C)[C@H]3[C@@H](O)[C@H](O)[C@H](C)[C@]4(O)[C@@H](O)C(=O)O[C@H](C[C@@H]12)[C@]34C | 99.5 | 86.4 | 43.3 | 101 | 71.6 | 21 | 48.2
14 | CC1=CC(=O)[C@@H](O)[C@]2(C)[C@H]3[C@]4(O)OC[C@@]35[C@@H](C[C@@H]12)OC(=O)[C@H](O)[C@@]5(O)[C@]1(CO1)[C@H]4O | 96.2 | 102 | 99.1 | 101 | 101 | 61.7 | –
15 | COc1cccc2c1C(=O)c1c(O)c3c(c(O)c1C2=O)C[C@@](O)(C(=O)CO)C[C@@H]3O[C@H]1C[C@H](N)[C@@H](O)[C@H](C)O1 [EPIRUBICIN] | – | 0.61 | – | – | 24.3 | – | –
